In assay [1] the target is T1, Somatostatin receptor type 3 (Homo sapiens, UniProt P32745). Kind of assay: Inhibitory constant on human somatostatin receptor type 3. The procedure, abridged:
(§1)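 Competition binding against [¹²⁵I-Tyr¹¹]SRIF-14 on membranes from CHO-K1 cells stably expressing each human SRIF receptor subtype. Method adapted from Shimon et al. Ki is reported.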

Assay [2] concerns the target T2, Somatostatin receptor type 5 (Homo sapiens, UniProt P35346). Kind of assay: Inhibitory constant on human somatostatin receptor 5. The procedure, abridged: as §1
In assay [3] the target is T3, Somatostatin receptor type 4 (Homo sapiens, UniProt P31391). The assay can be described thus: Inhibitory constant on human somatostatin receptor 4. A digest of the protocol: as §1
Assay [4] addresses T4, Somatostatin receptor type 2 (Homo sapiens, UniProt P30874). Kind of assay: (§2) Inhibitory constant on human Somatostatin receptor type 2. It is filed as single protein. The procedure, abridged:
as §1

The target in assay [5] is Somatostatin receptor type 1 (Homo sapiens, UniProt P30872). The assay can be described thus: Inhibitory constant on human Somatostatin receptor type 1. A digest of the protocol:
as §1

The target in assay [6] is T4, Somatostatin receptor type 2. The assay is described as §2. The procedure, abridged: as §1
The target of assay [7] is T3, Somatostatin receptor type 4. Kind of assay: Inhibitory constant on human Somatostatin receptor type 4. A digest of the protocol: as §1
Assay [8] has as its target T2, Somatostatin receptor type 5. The assay can be described thus: Inhibitory constant on human Somatostatin receptor type 5. The procedure, abridged: as §1
Assay [9] has as its target T1, Somatostatin receptor type 3. The assay can be described thus: Inhibitory constant on human Somatostatin receptor type 3. The procedure, abridged: as §1
The target of assay [10] is T2, Somatostatin receptor type 5. Kind of assay: Agonist activity on human somatostatin receptor 5. Type of assay: functional. A digest of the protocol:
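Confluent CHO-K1 cells expressing human sst₅ were washed in RPMI 1640 with 0.2% BSA at 37 °C, then preincubated 5 min with isobutylmethylxanthine. Cells were then incubated 20 min at 37 °C with forskolin plus increasing agonist concentrations.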

pEC50, pKi: −log10 of the molar value.

T2 sequence (P35346 whole entry): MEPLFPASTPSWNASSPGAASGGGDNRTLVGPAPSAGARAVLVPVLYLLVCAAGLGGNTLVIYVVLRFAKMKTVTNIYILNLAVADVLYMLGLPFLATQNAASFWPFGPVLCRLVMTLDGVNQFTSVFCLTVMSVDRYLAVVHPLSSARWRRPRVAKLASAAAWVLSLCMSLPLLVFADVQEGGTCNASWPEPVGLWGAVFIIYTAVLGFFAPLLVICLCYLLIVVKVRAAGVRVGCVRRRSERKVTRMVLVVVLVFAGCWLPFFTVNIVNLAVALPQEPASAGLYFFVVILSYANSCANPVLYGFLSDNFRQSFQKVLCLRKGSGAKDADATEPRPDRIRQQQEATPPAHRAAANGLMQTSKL
T3 sequence (P31391 whole entry): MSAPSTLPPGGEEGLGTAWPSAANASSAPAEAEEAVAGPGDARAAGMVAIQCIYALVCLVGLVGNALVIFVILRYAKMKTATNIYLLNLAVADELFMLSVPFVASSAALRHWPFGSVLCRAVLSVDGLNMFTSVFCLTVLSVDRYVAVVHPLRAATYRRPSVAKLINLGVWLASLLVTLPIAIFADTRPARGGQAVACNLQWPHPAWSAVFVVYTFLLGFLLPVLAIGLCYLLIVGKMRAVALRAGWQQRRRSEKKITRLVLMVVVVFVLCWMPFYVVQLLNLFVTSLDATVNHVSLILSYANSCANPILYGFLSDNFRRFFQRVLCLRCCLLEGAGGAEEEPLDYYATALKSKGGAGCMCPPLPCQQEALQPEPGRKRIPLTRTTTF
T4 sequence (P30874 whole entry): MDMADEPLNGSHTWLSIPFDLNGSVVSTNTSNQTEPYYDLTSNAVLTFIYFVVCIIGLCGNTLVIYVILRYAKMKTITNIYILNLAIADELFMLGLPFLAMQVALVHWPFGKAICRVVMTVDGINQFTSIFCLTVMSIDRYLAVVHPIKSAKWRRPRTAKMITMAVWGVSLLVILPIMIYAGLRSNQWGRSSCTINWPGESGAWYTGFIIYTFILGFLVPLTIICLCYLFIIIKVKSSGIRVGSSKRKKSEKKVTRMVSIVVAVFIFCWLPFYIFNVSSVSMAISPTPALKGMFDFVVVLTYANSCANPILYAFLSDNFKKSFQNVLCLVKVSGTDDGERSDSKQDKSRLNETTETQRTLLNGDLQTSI
T1 sequence (P32745 whole entry): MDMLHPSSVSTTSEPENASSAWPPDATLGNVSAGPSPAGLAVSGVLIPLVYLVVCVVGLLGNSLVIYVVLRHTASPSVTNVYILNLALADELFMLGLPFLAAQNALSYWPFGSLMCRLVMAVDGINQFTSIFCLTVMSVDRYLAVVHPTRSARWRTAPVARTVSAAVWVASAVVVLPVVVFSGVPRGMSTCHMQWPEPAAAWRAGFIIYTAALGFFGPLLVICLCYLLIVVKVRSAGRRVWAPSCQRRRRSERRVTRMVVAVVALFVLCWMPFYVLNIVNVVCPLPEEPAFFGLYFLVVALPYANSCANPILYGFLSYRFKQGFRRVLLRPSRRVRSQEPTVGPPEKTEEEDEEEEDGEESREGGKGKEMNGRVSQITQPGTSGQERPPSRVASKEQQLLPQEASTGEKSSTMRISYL
Somatostatin receptor type 1, sequence (P30872 whole entry): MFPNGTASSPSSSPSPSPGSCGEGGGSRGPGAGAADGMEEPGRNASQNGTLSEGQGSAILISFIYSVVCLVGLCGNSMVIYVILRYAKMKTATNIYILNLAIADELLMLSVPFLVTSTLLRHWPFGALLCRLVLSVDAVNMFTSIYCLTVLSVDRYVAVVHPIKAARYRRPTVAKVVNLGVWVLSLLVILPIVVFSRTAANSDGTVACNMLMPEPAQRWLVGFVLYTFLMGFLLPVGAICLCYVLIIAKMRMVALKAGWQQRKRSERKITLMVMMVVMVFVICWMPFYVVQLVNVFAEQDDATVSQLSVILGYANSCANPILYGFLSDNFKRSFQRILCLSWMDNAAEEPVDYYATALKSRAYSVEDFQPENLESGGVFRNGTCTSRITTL

Regarding `CC(C)(C(=O)NCCc1c[nH]c2ccccc12)c1cn2cc(-c3csc4ccccc34)nc(CCCN)c2n1`, the pKi in assay [1] is 5.00; in assay [2], 5.64; in assay [3], less than 5.00; in assay [4] it was 5.49; in assay [5] it was 5.40.

Take `c1ccc(Cc2nc(-c3ccccc3)cn3cc(-c4ccccc4)nc23)cc1`: the pKi in [6], in assay [7], in [5], in [8] and in assay [9] was less than 5.30 in each case.

Take `CC(C)(C(=O)NCCN)c1cn2c(n1)C(Cc1c[nH]c3ccccc13)N=C(Cc1ccccc1)C2` (stereo unspecified): the pKi in [6] is less than 5.00; in [7], less than 5.00; in assay [5] it was less than 5.00; in assay [8], less than 6.00; in [9], less than 5.00.

Turning to `NCCCc1nc(-c2cccc([N+](=O)[O-])c2)cn2cc(-c3ccccc3)nc12`, the pKi in [1] was 5.60; in [2], 6.37; in assay [3], less than 5.00; in [4] it was 5.10; in [5], 5.47.

As for `CC(C)(C(=O)NC1CCCCC1)c1cn2cc(-c3csc4ccccc34)nc(CCCN)c2n1`, the pKi in assay [1] is 5.43; in assay [2], 6.44; in assay [3], less than 5.00; in [4], 5.02; in [5], 5.01. The compound also showed a pEC50 in [10] of 5.80.

Turning to `NCCCc1nc(-c2ccccc2)cn2cc(-c3ccccc3)nc12`, the pKi in [1], in assay [2], in [3], in assay [4] and in assay [5] was less than 5.30 each time.

With `NCCCc1nc(-c2csc3ccccc23)cn2cc(-c3ccccc3)nc12`, the pKi in assay [1] was 5.77; in [2], 6.22; in assay [3], 5.14; in [4], 5.68; in assay [5], 5.54.

For `CC(C)(C(=O)NCCc1c[nH]c2ccccc12)c1cn2cc(Cc3ccccc3)nc(CCCN)c2n1`, the negative logarithm of the Ki (pKi) in [1] is 5.92; in [2] it was 5.92; in assay [3], 5.14; in assay [4], 5.07; in assay [5], 5.34.

`NCCCc1nc(-c2c[nH]c3ccccc23)cn2cc(-c3ccccc3)nc12`: the pKi in assay [1] was 5.51; in assay [2] it was 6.10; in assay [3], less than 5.00; in assay [4], 5.22; in [5], 5.48.

For the compound `CCCCNC(=O)C(C)(C)c1cn2cc(-c3csc4ccccc34)nc(CCCN)c2n1`, the pKi in assay [1] was 5.05; in [2], 6.27; in [3], less than 5.00; in [4] it was less than 5.00; in assay [5] it was less than 5.00.

Values taken from ChEMBL document CHEMBL1134229 (Bioorg Med Chem Lett, 2001).
